Measured values as given in ChEMBL document CHEMBL1152575, “Synthesis and GABA(A) receptor activity of 2,19-sulfamoyl analogues of allopregnanolone” (Bioorg Med Chem, 2009).

Legend:
Type in all cases: tissue-based
Rattus norvegicus [1] = species on record: Rattus norvegicus; test: Stimulation [3H]muscimol binding to GABA binding site of GABA-A receptor in Sprague-Dawley rat cerebellum at 800 nM by liquid scintillation spectrophotometry
Method in brief: (§1)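 Rat cerebellar P2 membranes (male, 200–250 g) in 50 mM Tris–acetate pH 7.4, about 1 mg/mL protein. Incubated with 10 nM [3H]muscimol and steroids at 20–1000 nM for 60 min at 4 °C. Steroid DMSO stocks were diluted 1:1000 in buffer. 10 µM GABA defined non-specific binding. Vacuum filtration over glass-fibre filters, scintillation counting. Four experiments in duplicate, averaged.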

Rattus norvegicus [2] = species on record: Rattus norvegicus; test: Stimulation [3H]flunitrazepam binding to benzodiazepine binding site of GABA-A receptor in Sprague-Dawley rat cerebellum at 800 nM by liquid scintillation spectrophotometry
Method in brief: (§2)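 Male rat (200–250 g) cerebellar P2 membranes, washed and resuspended in 50 mM Tris–HCl pH 7.1 (~1 mg/mL protein). Incubated with 1 nM [3H]flunitrazepam and steroids at 10–800 nM for 90 min at 4 °C. Steroids were in DMSO, diluted 1:1000 in buffer just before use. 1 µM diazepam defined non-specific binding. Filtered, then scintillation counting. Mean of four experiments in duplicate.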

Rattus norvegicus [3] = species on record: Rattus norvegicus; test: Stimulation [3H]flunitrazepam binding to benzodiazepine binding site of GABA-A receptor in Sprague-Dawley rat cerebellum at 50 nM by liquid scintillation spectrophotometry; method in brief: as §2
Rattus norvegicus [4] = species on record: Rattus norvegicus; test: Stimulation [3H]flunitrazepam binding to benzodiazepine binding site of GABA-A receptor in Sprague-Dawley rat cerebellum at 10 nM by liquid scintillation spectrophotometry; method in brief: as §2
Rattus norvegicus [5] = species on record: Rattus norvegicus; test: Stimulation [3H]muscimol binding to GABA binding site of GABA-A receptor in Sprague-Dawley rat cerebellum at 100 nM by liquid scintillation spectrophotometry; method in brief: as §1
Rattus norvegicus [6] = species on record: Rattus norvegicus; test: Stimulation [3H]flunitrazepam binding to benzodiazepine binding site of GABA-A receptor in Sprague-Dawley rat cerebellum at 250 nM by liquid scintillation spectrophotometry; method in brief: as §2
Rattus norvegicus [7] = species on record: Rattus norvegicus; test: Stimulation [3H]flunitrazepam binding to benzodiazepine binding site of GABA-A receptor in Sprague-Dawley rat cerebellum at 500 nM by liquid scintillation spectrophotometry; method in brief: as §2
Rattus norvegicus [8] = species on record: Rattus norvegicus; test: Stimulation [3H]muscimol binding to GABA binding site of GABA-A receptor in Sprague-Dawley rat cerebellum at 200 nM by liquid scintillation spectrophotometry; method in brief: as §1
Rattus norvegicus [9] = species on record: Rattus norvegicus; test: Stimulation [3H]muscimol binding to GABA binding site of GABA-A receptor in Sprague-Dawley rat cerebellum by liquid scintillation spectrophotometry; method in brief: as §1
Rattus norvegicus [10] = species on record: Rattus norvegicus; test: Stimulation [3H]flunitrazepam binding to benzodiazepine binding site of GABA-A receptor in Sprague-Dawley rat cerebellum at 25 nM by liquid scintillation spectrophotometry; method in brief: as §2
Rattus norvegicus [11] = species on record: Rattus norvegicus; test: Stimulation [3H]muscimol binding to GABA binding site of GABA-A receptor in Sprague-Dawley rat cerebellum at 20 nM by liquid scintillation spectrophotometry; method in brief: as §1
Rattus norvegicus [12] = species on record: Rattus norvegicus; test: Stimulation [3H]flunitrazepam binding to benzodiazepine binding site of GABA-A receptor in Sprague-Dawley rat cerebellum by liquid scintillation spectrophotometry; method in brief: as §2
Rattus norvegicus [13] = species on record: Rattus norvegicus; test: Stimulation [3H]flunitrazepam binding to benzodiazepine binding site of GABA-A receptor in Sprague-Dawley rat cerebellum at 100 nM by liquid scintillation spectrophotometry; method in brief: as §2
Rattus norvegicus [14] = species on record: Rattus norvegicus; test: Stimulation [3H]muscimol binding to GABA binding site of GABA-A receptor in Sprague-Dawley rat cerebellum at 400 nM by liquid scintillation spectrophotometry; method in brief: as §1
Rattus norvegicus [15] = species on record: Rattus norvegicus; test: Stimulation [3H]muscimol binding to GABA binding site of GABA-A receptor in Sprague-Dawley rat cerebellum at 50 nM by liquid scintillation spectrophotometry; method in brief: as §1
Rattus norvegicus [16] = species on record: Rattus norvegicus; test: Stimulation [3H]muscimol binding to GABA binding site of GABA-A receptor in Sprague-Dawley rat cerebellum at 1000 nM by liquid scintillation spectrophotometry; method in brief: as §1

CC(=O)[C@H]1CC[C@H]2[C@@H]3CC[C@H]4C[C@H](F)[C@@H]5C[C@]4(COS(=O)(=O)N5)[C@H]3CC[C@]12C showed an Activity (Rattus norvegicus [1]) of 96% and an Activity (Rattus norvegicus [2]) of 98%.

For CC(=O)[C@H]1CC[C@H]2[C@@H]3CC[C@H]4C[C@H](O)[C@@H]5C[C@]4(COS(=O)(=O)N5)[C@H]3CC[C@]12C, the Activity (Rattus norvegicus [3]) was 122%, the Activity (Rattus norvegicus [4]) was 104% and the Activity (Rattus norvegicus [5]) was 108%. It also gave an Activity (Rattus norvegicus [6]) of 126%, an Activity (Rattus norvegicus [7]) of 126% and an Activity (Rattus norvegicus [8]) of 106%. It also gave an EC50 (Rattus norvegicus [9]) of 542 nM, an Activity (Rattus norvegicus [10]) of 113% and an Activity (Rattus norvegicus [1]) of 170%. For the same molecule, the Activity (Rattus norvegicus [11]) was 100%, the EC50 (Rattus norvegicus [12]) was 63 nM and the Activity (Rattus norvegicus [2]) was 170%. For the same molecule, the Activity (Rattus norvegicus [13]) was 122%, the Activity (Rattus norvegicus [14]) was 118% and the Activity (Rattus norvegicus [15]) was 105%. For the same molecule, the Activity (Rattus norvegicus [16]) was 176%.

For CC(=O)[C@H]1CC[C@H]2[C@@H]3CC[C@H]4C[C@H](O)CC[C@]4(C)[C@H]3CC[C@]12C, the Activity (Rattus norvegicus [3]) was 92%, the Activity (Rattus norvegicus [4]) was 93% and the Activity (Rattus norvegicus [5]) was 108%. The Activity (Rattus norvegicus [6]) was 122%, the Activity (Rattus norvegicus [7]) was 132% and the Activity (Rattus norvegicus [8]) was 106%. It also gave an EC50 (Rattus norvegicus [9]) of 658 nM, an Activity (Rattus norvegicus [10]) of 93% and an Activity (Rattus norvegicus [1]) of 165%. The Activity (Rattus norvegicus [11]) was 95%, the EC50 (Rattus norvegicus [12]) was 265 nM and the Activity (Rattus norvegicus [2]) was 140%. For the same molecule, the Activity (Rattus norvegicus [13]) was 97%, the Activity (Rattus norvegicus [14]) was 116% and the Activity (Rattus norvegicus [15]) was 100%. It also gave an Activity (Rattus norvegicus [16]) of 173%.

With CC(=O)[C@H]1CC[C@H]2[C@@H]3CC[C@H]4C[C@H](O)[C@@H]5C[C@]4(COS(=O)(=O)N5Cc4ccccc4)[C@H]3CC[C@]12C the Activity (Rattus norvegicus [3]) was 118%, the Activity (Rattus norvegicus [4]) was 108% and the Activity (Rattus norvegicus [5]) was 121%. The Activity (Rattus norvegicus [6]) was 122%, the Activity (Rattus norvegicus [7]) was 125% and the Activity (Rattus norvegicus [8]) was 117%. The EC50 (Rattus norvegicus [9]) was 1890 nM, the Activity (Rattus norvegicus [10]) was 113% and the Activity (Rattus norvegicus [1]) was 124%. The Activity (Rattus norvegicus [11]) was 119%, the EC50 (Rattus norvegicus [12]) was 81 nM and the Activity (Rattus norvegicus [2]) was 134%. The Activity (Rattus norvegicus [13]) was 117%, the Activity (Rattus norvegicus [14]) was 124% and the Activity (Rattus norvegicus [15]) was 121%. For the same molecule, the Activity (Rattus norvegicus [16]) was 141%.
